Measurements reported in ChEMBL document CHEMBL1134536, “Nonpeptidic, monocharged, cell permeable ligands for the p56lck SH2 domain” (J Med Chem, 2001).

Key:
[1] = tested on: Jurkat; test: Percent inhibition of Ca+2 influx in jurkat T cells at 50 uM concentration; format: functional; details: Homo sapiens
Method in brief: (§1)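 Jurkat cells loaded with 2 μM Fluo-3 AM plus Pluronic F127 for 1 h at room temperature, washed, resuspended in HBSS with 10 mM HEPES pH 7.5. 4 × 10^6 cells per cuvette equilibrated to 37 °C; compound added 80 s before TCR cross-linking with 2 μg mouse anti-human CD3. Cytoplasmic calcium followed by fluorescence over time; EC50 from percent of control fluorescence at six doses.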

[2] = Inhibition of proliferation of CD4+T cells; format: functional, cell-based; details: Homo sapiens, CD4+ T cell
Method in brief: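 Human CD4+ T cells, 5 × 10^4/well, preincubated with compound for 1 h at 37 °C. Stimulated with anti-CD3, anti-CD28 and anti-mouse IgG beads. Pulsed 48 h after activation with 0.5 μCi/well [3H]-thymidine, incubated a further 18 h at 37 °C, harvested, and incorporated radioactivity counted.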

[3] = species: Homo sapiens; test: Percent permeated in 3 hours in Caco-2 model; format: ADME, organism-based; details: caco-2, 3 h
Method in brief: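 Caco-2 monolayers on collagen-coated polycarbonate filters, grown up to 25 days (passages 23–50). Cells equilibrated in HBSS pH 7.4 for 30 min at 37 °C. Drug applied apically at 0.01–0.1 mM final in HBSS at 37 °C, 5% CO2. Basolateral samples taken at intervals; cumulative amount plotted against time. Mannitol used to check monolayer integrity; mass balance >90%; at least triplicates.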

[4] = Inhibition of IL-2 production in CD4+T cells; format: functional, cell-based; details: Homo sapiens, CD4+ T cell
Method in brief: (§2)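 Purified human CD4+ T cells (5 × 10^4/well) in RPMI 1640 with 1% FBS. Compound diluted from DMSO stock, preincubated 1 h at 37 °C. Cells activated with 0.12 ng/well anti-CD3, 100 ng/well anti-CD28 and anti-mouse IgG magnetic beads, then incubated overnight at 37 °C, 5% CO2. Secreted IL-2 in supernatant measured by ELISA.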

[5] = tested on: Jurkat; test: Percent Inhibition of Ca+2 influx in jurkat T cells at 50 uM concentration; format: functional; details: Homo sapiens; method in brief: as §1
[6] = molecular target: Tyrosine-protein kinase Lck (Homo sapiens, UniProt P06239); test: Binding affinity for p56lck SH2 domain site
[7] = Inhibition of IL-2 production from CD4+T cells; format: functional, cell-based; details: Homo sapiens, CD4+ T cell; method in brief: as §2
[8] = tested on: Jurkat; test: Inhibition of Ca+2 influx in jurkat T cells; format: functional, cell-based; details: Homo sapiens; method in brief: as §1

Chain of Tyrosine-protein kinase Lck (P06239 whole entry, the tested form may be a part): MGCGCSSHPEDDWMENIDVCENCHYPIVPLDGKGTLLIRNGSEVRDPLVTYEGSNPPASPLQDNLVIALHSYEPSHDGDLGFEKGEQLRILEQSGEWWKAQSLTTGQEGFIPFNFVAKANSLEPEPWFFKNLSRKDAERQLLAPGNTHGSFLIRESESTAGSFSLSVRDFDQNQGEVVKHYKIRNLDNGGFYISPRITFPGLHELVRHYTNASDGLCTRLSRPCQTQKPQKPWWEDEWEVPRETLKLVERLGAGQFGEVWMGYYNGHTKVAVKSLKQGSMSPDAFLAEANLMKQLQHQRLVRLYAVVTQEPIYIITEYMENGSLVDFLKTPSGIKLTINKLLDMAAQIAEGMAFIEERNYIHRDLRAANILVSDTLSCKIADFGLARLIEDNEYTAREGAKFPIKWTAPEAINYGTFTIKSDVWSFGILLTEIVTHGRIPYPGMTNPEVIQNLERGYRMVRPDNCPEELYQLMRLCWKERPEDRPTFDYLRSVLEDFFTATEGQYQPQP

## COc1ccc(Cn2ccc(C)c(NC(=O)[C@@H](Cc3ccc(C(C)(C)C(=O)O)cc3)NC(=O)C(C)(C)c3ccc4ccccc4c3)c2=O)cc1
[1]
  inhibition at 50 µM: 29%
[2]
  EC50: 16.6 µM
[3]
  Permeated: 16%
[4]
  EC50: 11.3 µM
[5]
  inhibition at 50 µM: 57%

## COc1ccc(Cn2cccc(NC(=O)C(Cc3ccc(CC(=O)O)cc3)NC(=O)Cc3cccc4ccccc34)c2=O)cc1 (centres undefined)
[3]
  Permeated: 1.3%
[6]
  Kd: 23000 nM

## COc1ccc(Cn2ccc(C)c(NC(=O)[C@H](Cc3ccc(C(C)(C)C(=O)O)cc3)NC(=O)C(C)(C)c3ccc4ccccc4c3)c2=O)cc1
[2]
  EC50: 8.7 µM
[3]
  Permeated: 21%
[7]
  EC50: 9.4 µM
[8]
  EC50: 10.1 µM

## COc1ccc(CNC(=O)[C@H](CCC(=O)O)NC(=O)[C@H](Cc2ccc(CC(=O)O)cc2)NC(=O)Cc2cccc3ccccc23)cc1
[3]
  Permeated: 0.3%
[8]
  EC50: > 100 µM

## COc1ccc(Cn2ccc(C)c(NC(=O)C(Cc3ccc(CC(=O)O)cc3)NC(C)=O)c2=O)cc1 (centres undefined)
[3]
  Permeated: 0.4%
[6]
  Kd: 7000 nM

## COc1ccc(Cn2ccc(C)c(NC(=O)C(Cc3ccc(CC(=O)O)cc3)NC(=O)Cc3cccc4ccccc34)c2=O)cc1 (centres undefined)
[3]
  Permeated: 0.3%
[6]
  Kd: 1300 nM
[8]
  EC50: > 100 µM

## COc1ccc(Cn2ccc(C)c(NC(=O)C(Cc3ccc(C(C)(C)C(=O)O)cc3)NC(=O)Cc3cccc4ccccc34)c2=O)cc1 (racemic)
[3]
  Permeated: 0.4%
[6]
  Kd: 1200 nM
[8]
  EC50: 51 µM

## COc1ccc(Cn2ccc(C)c(NC(=O)C(Cc3ccc(C(C)(C)C(=O)O)cc3)NC(=O)Cc3ccc4ccccc4c3)c2=O)cc1 (racemic)
[3]
  Permeated: 0.6%
[6]
  Kd: 280 nM
[8]
  EC50: 30.5 µM
